Measurements gathered from unrelated publications.
Compare with care: the assays were run in different laboratories.
Target: Myotonin-protein kinase (DMPK, Homo sapiens, UniProt Q09013)
Residues used in one study (Q09013 1-629): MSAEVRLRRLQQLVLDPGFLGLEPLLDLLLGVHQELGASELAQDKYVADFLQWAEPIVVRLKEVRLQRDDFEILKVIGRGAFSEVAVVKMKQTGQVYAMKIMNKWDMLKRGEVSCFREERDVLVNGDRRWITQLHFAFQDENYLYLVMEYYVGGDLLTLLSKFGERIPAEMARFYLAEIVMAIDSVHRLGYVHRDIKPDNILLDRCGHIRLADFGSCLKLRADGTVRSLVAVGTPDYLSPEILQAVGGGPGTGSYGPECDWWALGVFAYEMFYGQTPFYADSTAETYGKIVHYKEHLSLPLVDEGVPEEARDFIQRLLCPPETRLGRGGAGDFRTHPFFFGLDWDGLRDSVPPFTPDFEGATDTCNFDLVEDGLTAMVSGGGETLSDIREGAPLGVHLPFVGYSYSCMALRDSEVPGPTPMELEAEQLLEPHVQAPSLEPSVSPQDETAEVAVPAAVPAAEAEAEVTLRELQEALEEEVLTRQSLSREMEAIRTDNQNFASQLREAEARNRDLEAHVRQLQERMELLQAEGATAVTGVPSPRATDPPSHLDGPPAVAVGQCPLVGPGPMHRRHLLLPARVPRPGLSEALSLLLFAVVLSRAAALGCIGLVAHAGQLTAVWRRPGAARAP

SMILES	effect on	mode	method	tested at	measurement	value
Cc1nn(C)cc1-c1nc2c(N3CCN(Cc4ccc(Cl)cc4)CC3)c(Cl)cnc2[nH]1	binding		competition with immobilised ligand	1 µM	remaining binding	100%
C#Cc1n[nH]c2c(-c3cn([C@@H](C)c4ccccn4)c(=O)[nH]c3=O)cc(F)cc12	enzyme activity	inhibitor		0.1 µM	inhibition	3.2%
Cn1cc(-c2cccc(N3CCc4c(sc5c4CC(C)(C)C5)C3=O)c2CO)cc(Nc2ccncn2)c1=O	enzyme activity	inhibitor		1 µM	inhibition	-4%
COc1ncccc1-c1cnn2ccc(N3CCN(C(=O)OC(C)C)CC3)nc12	binding		competition with immobilised ligand	1 µM	remaining binding	98%
CC(C)(C)c1cc(C=C(C#N)C#N)cc(Br)c1O	enzyme activity	inhibitor		0.5 µM	remaining activity	96.9%
Nc1ncc(-c2nc(N3CCOCC3)nc(N3CCOCC3)n2)c(C(F)F)n1	binding		competition with immobilised ligand	10 µM	remaining binding	76%
Cn1cc(-c2cc(F)cc(N3CCn4c(cc5c4CCCC5)C3=O)c2CO)cc(Nc2ccc(N3CCN(C4COC4)CC3)cn2)c1=O	enzyme activity	inhibitor		0.1 µM	inhibition	-7%
Cn1cncc1[C@](O)(COc1ccc(C#N)cc1-c1ccc(OC(F)(F)F)cc1)c1ccc(C#N)cc1	cell-free assay		competition with immobilised ligand	1 µM	remaining binding	98%
C#Cc1n[nH]c2c(-c3cn([C@@H](C)c4ccccc4)c(=O)[nH]c3=O)cc(F)cc12	enzyme activity	inhibitor		0.1 µM	inhibition	-4%
O=c1[nH]c2ccccc2n1C1CCN(Cc2ccc(-c3[nH]c4cc5ncnc5cc4nc3-c3ccccc3)cc2)CC1	cell-free assay			0.5 µM	remaining signal	98%
